Data on 6 substances can be found in publication PMC10634246 (ACS Omega, 2023).

One test deals with eNOS and ET-1. The note with it: cited from earlier work.
Another test deals with HUVECs. The note with it: Ang II-stimulated HUVECs; cited from earlier work.
Another test has as its system ET-1. Description: Western blot, ET-1 expression in HUVEC. The following applies: peptide 100 μM, 4 h, then Ang II 5 μM, 24 h. The class given is cell-based, human. The procedure, abridged: (§1)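 HUVECs at 5 × 10^6 cells/well, pretreated with 100 μM test peptide 4 h, then Ang II 5 μM 24 h. Lysed in ice-cold buffer 30 min, spun 12,000 × g 10 min, protein by BCA. Denatured 95 °C 10 min, 20–40 μg on 10% SDS-PAGE, PVDF transfer. Blocked in 5% BSA 1 h RT, primary antibody 4 °C overnight, secondary 1 h RT. Triplicate, mean ± SD.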
In general terms: In western blotting, separated proteins are transferred to a membrane and probed.

For another test, the system named is eNOS. Description: Western blot, eNOS expression in HUVEC. The class given is cell-based, human. The following applies: peptide 100 μM, 4 h, then Ang II 5 μM, 24 h. The procedure, abridged:
as §1

For another test, the system named is HO-1. Description: Western blot, HO-1 expression in HUVEC. The class given is cell-based, human. The following applies: peptide 100 μM, 4 h, then Ang II 5 μM, 24 h; gray scale analysis of bands. The procedure, abridged:
as §1

For test [1], the system named is HUVEC. Description: HUVEC morphology and cell number, inverted microscope. Format: cell-based, human. The following applies: peptide 100 μM, 4 h, then Ang II 5 μM, 24 h; 200×. An outline of the steps: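 HUVECs were suspended in fresh medium at a final 4 × 10^5 cells/well in 6-well plates and given 100 μM test peptide for 4 h. Medium was discarded, then 5 μM Ang II was added for 24 h. Cells were observed and photographed under an inverted microscope.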

The test system of the next test is SOD. Description: SOD activity in HUVEC. Format: cell-based, human. The following applies: peptide 100 μM, 4 h, then Ang II 5 μM, 24 h; assay kit; n = 3.
In a further test the test system is NQO1. Description: Western blot, NQO1 expression in HUVEC. Format: cell-based, human. The following applies: peptide 100 μM, 4 h, then Ang II 5 μM, 24 h; gray scale analysis of bands. The procedure, abridged:
as §1

For another test, the system named is Nrf2. Description: Western blot, Nrf2 expression in HUVEC. Format: cell-based, human. The note with it: peptide 100 μM, 4 h, then Ang II 5 μM, 24 h; for expression of Nrf2 protein: gray scale analysis of bands. An outline of the steps: as §1
The subject of a further test is CAT. Description: CAT activity in HUVEC. Format: cell-based, human. The following applies: peptide 100 μM, 4 h, then Ang II 5 μM, 24 h; assay kit; n = 3.
The subject of the next test is GSH-Px. Description: GSH-Px activity in HUVEC. The note with it: peptide 100 μM, 4 h, then Ang II 5 μM, 24 h; assay kit; n = 3. The class given is cell-based, human.
Another test relates to p-eNOS. Description: Western blot, p-eNOS in HUVEC. The class given is cell-based, human. The following applies: peptide 100 μM, 4 h, then Ang II 5 μM, 24 h. An outline of the steps: as §1
The next test concerns HepG2. The note with it: cited from earlier work.
Test [2] deals with HUVEC. Description: NO level in HUVEC. Format: cell-based, human. The following applies: peptide 100 μM, 4 h, then Ang II 5 μM, 24 h; for NO level: assay kit, n = 3.
Test [3] concerns HUVEC. Description: MDA content in HUVEC. The class given is cell-based, human. The note with it: 24 h, n = 3.

As to LSGYGP, the “effect on eNOS and ET-1 levels” value in the test with eNOS and ET-1 is “improvement effects”. In addition, in the test with HUVECs, the “protection against oxidative stress and endothelial injury” value was “revealed protective effects”.
On to IPIPATKT, for which, in the test on eNOS and ET-1, the “effect on eNOS and ET-1 levels” value is recorded as “improvement effects”.
Consider IVTNWDDMEK, for which the “effect on eNOS and ET-1 levels” value in the test on eNOS and ET-1 is on record as “improvement effects”.
Consider KLHDEEVA [KA-8], for which the ET-1 expression entry in the test with ET-1 is recorded as “markedly blocked the Ang II-induced changes”. Further, the eNOS expression result in the test with eNOS is listed as “increased”. The HO-1 expression entry with HO-1 was “increased”. In addition, in the test with HUVEC [1], the HUVEC morphology result was “did not improve the number and morphology of cells as significantly as PG-8”; the number of cells result was “did not improve the number and morphology of cells as significantly as PG-8”. For the same substance, the SOD activity result in the test on SOD is reported as “significantly reversed the decline”. Also, in the test on NQO1, the NQO1 expression entry is “increased”. Further, in the test with Nrf2, the “expression of Nrf2 protein” value is “reversed the inhibitory effect of Ang II”. In addition, in the test with CAT, the CAT activity entry is recorded as “significantly reversed the decline”. In the test with GSH-Px, the GSH-Px activity result is recorded as “significantly reversed the decline”. In addition, the “eNOS phosphorylation (p-eNOS)” value in the test on p-eNOS is “increased”. Moreover, the “protection against hyperglycemia-induced HepG2 damage” value with HepG2 was “revealed the protective effects”. Further, the NO level entry with HUVEC [2] is “increased”.
Regarding PSRILYG [PG-7], the ET-1 expression entry in the test on ET-1 is “markedly blocked the Ang II-induced changes”. In addition, in the test on eNOS, the eNOS expression entry is “increased”. For the same substance, the “eNOS level higher than in the Ang II group” value in the test with eNOS (compared to Ang II group) is recorded as “more than 100%”. For the same substance, the HO-1 expression entry in the test with HO-1 is given as “higher than that in the KA-8 group”. For the same substance, in the test with HUVEC [1], the number of cells entry is on record as “significantly reversed”. The SOD activity result in the test with SOD was “significantly rebounded to the levels in the Con group”. Also, the “level of intracellular MDA” value in the test with HUVEC [3] (peptide 100 μM, 4 h, then Ang II 5 μM, assay kit) is reported as “decreased to that of the Con group”. Further, the NQO1 expression result in the test on NQO1 is listed as “increased”. Also, the “Nrf2 content higher than in the Con group” value in the test with Nrf2 (compared to Con group) is “about 50%”. In the test with Nrf2, the “expression of Nrf2 protein” value is reported as “reversed the inhibitory effect of Ang II”. Further, the CAT activity result with CAT is given as “significantly rebounded to the levels in the Con group”. Further, in the test on GSH-Px, the GSH-Px activity result is “significantly rebounded to the levels in the Con group”. For the same substance, the “eNOS phosphorylation (p-eNOS)” value in the test on p-eNOS is on record as “increased”. Also, the “p-eNOS level higher than in the Ang II group” value in the test with p-eNOS (compared to Ang II group) is on record as “more than 100%”. Besides, the “protection against hyperglycemia-induced HepG2 damage” value in the test on HepG2 is “revealed the protective effects”. In the test on HUVEC [2], the NO level entry is listed as “increased”. The “NO level higher than in the Ang II group” value in the test on HUVEC [2] (compared to Ang II group) is recorded as “more than 100%”.
For the substance “Angiotensin II [Ang II, reference compound]”, the ET-1 expression result in the test with ET-1 is on record as “increased”. Further, the eNOS expression entry with eNOS was “obvious inhibition”. In the test on HUVEC [1], the HUVEC morphology result is on record as “polygonal or round with the blurred cell boundaries” and the number of cells result is “significantly reduced compared with the Con group”. In addition, in the test on SOD, the SOD activity entry is on record as “significantly reduced”. Moreover, the “increase of MDA content compared to the Con group” value in the test with HUVEC [3] (Ang II 5 μM, compared to Con group) is given as 200%. Also, in the test on Nrf2, the “expression of Nrf2 protein” value is “significantly inhibited”. Further, the CAT activity entry with CAT is “significantly reduced”. Also, the GSH-Px activity result in the test with GSH-Px is “significantly reduced”. In the test on p-eNOS, the “eNOS phosphorylation (p-eNOS)” value is listed as “obvious inhibition”. Also, the NO level result in the test with HUVEC [2] is on record as “obvious inhibition”.
